Assay results published in ChEMBL document CHEMBL1125639, “Synthesis and resolution of (+-)-7-chloro-8-hydroxy-1-(3'-iodophenyl)-3-methyl-2,3,4,5-tetrahydro- 1H-3- benzazepine (TISCH): a high affinity and selective iodinated ligand for CNS D1 dopamine receptor” (J Med Chem, 1991).
Where “and” joins values, the source holds several entries; their conditions need not be identical. Identical values can stand only once.

Legend:
[1] = (§1) Biodistribution ratio measured as the ratio of compound present in brain to that of blood at 4 hr after intravenous injection; format: ADME, organism-based; settings: rat, brain / blood
How it was run: (§2)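 Male Sprague-Dawley rats (225-300 g) given 0.2 mL saline containing [125I]-labeled ligand (2-5 μCi, ~2200 Ci/mmol) via femoral vein under ether anesthesia; sacrificed at set times by cardiac excision. Brain and blood weighed and gamma-counted against diluted injectate; ratio taken from % dose/gram values, 3 rats per time point.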

[2] = system: Rattus norvegicus; test: as §1; format: ADME, organism-based; settings: brain, 4 h; how it was run: as §2
[3] = system: Rattus norvegicus; test: Ratio of regional brain distribution in striatum to that of cerebellum at 4 hr after intravenous injection; format: ADME, organism-based; settings: in vivo
How it was run: (§3)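 After femoral-vein injection of [125I]-labeled ligand (2-5 μCi, ~2200 Ci/mmol, 0.2 mL saline, ether anesthesia) into male Sprague-Dawley rats (225-300 g), brains were dissected into cortex, striatum and cerebellum, weighed and gamma-counted. % dose/gram calculated against diluted initial dose; regional ratio = % dose/gram of region divided by that of cerebellum.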

[4] = system: Rattus norvegicus; test: Regional brain distribution of compound in rats cerebellum after an intravenous injection was measured at 1 hr; format: ADME, organism-based; settings: in vivo; how it was run: as §3
[5] = system: Rattus norvegicus; test: Regional brain distribution of compound in rats cerebellum after an intravenous injection was measured at 2 min; format: ADME, organism-based; settings: in vivo; how it was run: as §3
[6] = system: Rattus norvegicus; test: Regional brain distribution of compound in rats cerebellum after an intravenous injection was measured at 30 min; format: ADME, organism-based; settings: in vivo, 0.5 h; how it was run: as §3
[7] = system: Rattus norvegicus; test: Regional brain distribution of compound in rats cerebellum after an intravenous injection was measured at 4 hr; format: ADME, organism-based; settings: in vivo; how it was run: as §3
[8] = system: Rattus norvegicus; test: Regional brain distribution of compound in rats striatum after an intravenous injection was measured at 1 hr; format: ADME, organism-based; settings: in vivo; how it was run: as §3
[9] = system: Rattus norvegicus; test: Regional brain distribution of compound in rats striatum after an intravenous injection was measured at 30 min; format: ADME, organism-based; settings: in vivo, 0.5 h; how it was run: as §3
[10] = system: Rattus norvegicus; test: Regional brain distribution of compound in rats striatum after an intravenous injection was measured at 4 hr; format: ADME, organism-based; settings: in vivo; how it was run: as §3
[11] = system: Rattus norvegicus; test: Biodistribution of compound in rats blood after an intravenous injection was measured at 1 hr; format: ADME, organism-based; settings: in vivo
How it was run: (§4)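 Male Sprague-Dawley rats (225-300 g), free access to food and water. Under ether anesthesia, given 0.2 mL saline containing 125I-labelled ligand (2-5 μCi, ~2200 Ci/mmol) into the femoral vein. Killed by cardiac excision at set times. Organs removed, weighed and gamma-counted. % dose/organ is taken against diluted injectate aliquots, with blood and muscle assumed to be 7% and 40% of body weight. Mean of 3 rats ± std dev.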

[12] = system: Rattus norvegicus; test: Biodistribution of compound in rats blood after an intravenous injection was measured at 24 hr; format: ADME, organism-based; settings: in vivo; how it was run: as §4
[13] = system: Rattus norvegicus; test: Biodistribution of compound in rats blood after an intravenous injection was measured at 2 min; format: ADME, organism-based; settings: in vivo; how it was run: as §4
[14] = system: Rattus norvegicus; test: Biodistribution of compound in rats blood after an intravenous injection was measured at 30 min; format: ADME, organism-based; settings: in vivo, 0.5 h; how it was run: as §4
[15] = system: Rattus norvegicus; test: Biodistribution of compound in rats blood after an intravenous injection was measured at 4 hr; format: ADME, organism-based; settings: in vivo; how it was run: as §4
[16] = system: Rattus norvegicus; test: Biodistribution of compound in rats brain after an intravenous injection was measured at 1 hr; format: ADME, organism-based; settings: in vivo
How it was run: (§5)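 Rats (male Sprague-Dawley, 225-300 g) given the 125I ligand (2-5 μCi, ~2200 Ci/mmol) in 0.2 mL saline via the femoral vein under ether anesthesia, then killed at set times. Whole brain removed, weighed and gamma-counted. % dose/organ is taken against diluted injectate aliquots. Mean of 3 rats ± std dev.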

[17] = system: Rattus norvegicus; test: Biodistribution of compound in rats brain after an intravenous injection was measured at 24 hr; format: ADME, organism-based; settings: in vivo; how it was run: as §5
[18] = system: Rattus norvegicus; test: Biodistribution of compound in rats muscle after an intravenous injection was measured at 1 hr; format: ADME, organism-based, Muscle tissue; settings: in vivo; how it was run: as §4
[19] = system: Rattus norvegicus; test: Biodistribution of compound in rats muscle after an intravenous injection was measured at 24 hr; format: ADME, organism-based, Muscle tissue; settings: in vivo; how it was run: as §4
[20] = system: Rattus norvegicus; test: Biodistribution of compound in rats muscle after an intravenous injection was measured at 2 min; format: ADME, organism-based, Muscle tissue; settings: in vivo; how it was run: as §4
[21] = system: Rattus norvegicus; test: Biodistribution of compound in rats muscle after an intravenous injection was measured at 30 min; format: ADME, organism-based, Muscle tissue; settings: in vivo, 0.5 h; how it was run: as §4
[22] = system: Rattus norvegicus; test: Biodistribution of compound in rats muscle after an intravenous injection was measured at 4 hr; format: ADME, organism-based, Muscle tissue; settings: in vivo; how it was run: as §4
[23] = system: Rattus norvegicus; test: Biodistribution of compound in rats skin after an intravenous injection was measured at 1 hr; format: ADME, organism-based, Zone of skin; settings: in vivo; how it was run: as §4
[24] = system: Rattus norvegicus; test: Biodistribution of compound in rats skin after an intravenous injection was measured at 24 hr; format: ADME, organism-based, Zone of skin; settings: in vivo; how it was run: as §4
[25] = system: Rattus norvegicus; test: Biodistribution of compound in rats skin after an intravenous injection was measured at 4 hr; format: ADME, organism-based, Zone of skin; settings: in vivo; how it was run: as §4
[26] = system: Rattus norvegicus; test: Biodistribution of compound in rats spleen after an intravenous injection was measured at 1 hr; format: ADME, organism-based; settings: in vivo; how it was run: as §4
[27] = system: Rattus norvegicus; test: Biodistribution of compound in rats spleen after an intravenous injection was measured at 24 hr; format: ADME, organism-based; settings: in vivo; how it was run: as §4
[28] = Ratio of regional brain distribution in striatum to that of cerebellum at 2 min after intravenous injection; format: functional; how it was run: as §3
[29] = system: Rattus norvegicus; test: Biodistribution of compound in rats kidney after an intravenous injection was measured at 1 hr; format: ADME, organism-based; settings: in vivo; how it was run: as §4

Structure (SMILES): CN1CCc2cc(Cl)c(O)cc2[C@@H](c2cccc(I)c2)C1
- Kp at 4 h [1]: 5.23
- Biodistribution [2]: 5.23%
- Biodistribution [3]: 56.5
- Biodistribution [4]: 0.129
- Biodistribution [5]: 1.03
- Biodistribution [6]: 0.248
- Biodistribution [7]: 0.011
- Biodistribution [8]: 1.455
- Biodistribution [9]: 7.09% and 5.23%
- Biodistribution [10]: 0.6
- Biodistribution [11]: 0.847
- Biodistribution [12]: 0.046
- Biodistribution [13]: 3.28
- Biodistribution [14]: 0.773
- Biodistribution [15]: 0.254
- Biodistribution [16]: 0.568
- Biodistribution [17]: 0.001
- Biodistribution [18]: 8.59
- Biodistribution [19]: 0.201
- Biodistribution [20]: 10.8
- Biodistribution [21]: 9.3
- Biodistribution [22]: 1.17
- Biodistribution [23]: 7.42
- Biodistribution [24]: 0.288
- Biodistribution [25]: 1.14
- Biodistribution [26]: 0.123
- Biodistribution [27]: 0.001
- Ratio [28]: 1.28
- Biodistribution [29]: 0.883
